Key:
[1] = Plasma protein binding in human; format: ADME, cell-free; conditions: for fraction unbound: read-out: PPB (converted)
[2] = Intrinsic clearance in human liver microsomes; format: ADME; conditions: read-out: CLH
[3] = molecular target: Muscarinic acetylcholine receptor M3 (Cavia porcellus, UniProt Q8VH26); assay: Antagonist activity at M3 receptor in Dunkin-Hartley guinea pig trachea assessed as inhibition of methacholine-induced airway smooth muscle contraction after 1 to 4 hrs; conditions: read-out: pA2 (converted)
Outline: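 Isolated guinea pig tracheal rings equilibrated 1 h, re-tensioned to 1 g, primed with methacholine, then a cumulative methacholine curve (3 × 10^-9 to 3 × 10^-5 M). Vehicle or compound equilibrated 1 or 4 h before a second curve (3 × 10^-9 to 1 × 10^-3 M final). Isometric force as % of curve-1 maximum. pA2 calculated from vehicle and test A50 values; n = 2.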

[4] = molecular target: Muscarinic acetylcholine receptor M3 (Homo sapiens, UniProt P20309); assay: Displacement of [3H]NMS from recombinant human M3 receptor expressed in CHO-K1 cells after 16 hrs by SPA method; format: cell-based
Outline: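 Nonspecific binding defined with atropine 1 µM; eight total-binding replicates per plate. Incubated at room temperature at least 16 h to equilibrium before counting; n ≥ 2.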

[5] = test system: Cavia porcellus; assay: Toxicity in guinea pig assessed as reduction of pilocarpine-induced salivation administered via intranasal administered for 4 hrs followed by pilocarpine challenge measured every 5 mins for 15 mins; format: organism-based
Outline: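 Compound or vehicle given intranasally under halothane. At 4 h, animals were anaesthetised with urethane and the mouth dried with gauze for 5 min. Baseline saliva taken on a pre-weighed pad over 5 min. Pilocarpine 0.6 mg/kg given subcutaneously, then pads replaced every 5 min for 15 min and saliva quantified by pad weight gain.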

[6] = Half life in guinea pig lung administered via intratracheal instillation at 1 ug/kg by HPLC-MS analysis; format: ADME, tissue-based, Cavia porcellus; conditions: inhaled or intranasal, 0.001 mg/kg
Outline: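 Halothane-anaesthetised guinea pigs given 1 μg/kg by intratracheal instillation. Lungs collected at 0.25-24 h after barbiturate overdose, homogenised in phosphate buffer and added to ice-cold methanol. Supernatant analysed by mass spectrometry/HPLC.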

Chain of Muscarinic acetylcholine receptor M3 (Homo sapiens, UniProt P20309) (P20309 whole entry): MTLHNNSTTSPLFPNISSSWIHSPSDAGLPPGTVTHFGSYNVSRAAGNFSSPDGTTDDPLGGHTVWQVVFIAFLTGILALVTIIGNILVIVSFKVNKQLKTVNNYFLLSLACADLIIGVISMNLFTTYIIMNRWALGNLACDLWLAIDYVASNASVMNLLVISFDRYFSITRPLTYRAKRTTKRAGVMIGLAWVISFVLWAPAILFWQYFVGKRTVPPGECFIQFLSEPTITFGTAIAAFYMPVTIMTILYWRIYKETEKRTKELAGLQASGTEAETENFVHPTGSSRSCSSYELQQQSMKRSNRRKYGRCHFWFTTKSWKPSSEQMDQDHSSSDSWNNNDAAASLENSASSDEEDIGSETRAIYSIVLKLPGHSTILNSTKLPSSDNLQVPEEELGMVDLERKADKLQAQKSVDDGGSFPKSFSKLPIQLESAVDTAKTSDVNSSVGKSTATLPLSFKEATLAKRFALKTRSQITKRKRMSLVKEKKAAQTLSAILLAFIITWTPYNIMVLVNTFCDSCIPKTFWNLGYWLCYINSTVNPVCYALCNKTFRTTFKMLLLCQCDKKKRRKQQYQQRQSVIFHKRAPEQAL
Chain of Muscarinic acetylcholine receptor M3 (Cavia porcellus, UniProt Q8VH26) (Q8VH26 whole entry): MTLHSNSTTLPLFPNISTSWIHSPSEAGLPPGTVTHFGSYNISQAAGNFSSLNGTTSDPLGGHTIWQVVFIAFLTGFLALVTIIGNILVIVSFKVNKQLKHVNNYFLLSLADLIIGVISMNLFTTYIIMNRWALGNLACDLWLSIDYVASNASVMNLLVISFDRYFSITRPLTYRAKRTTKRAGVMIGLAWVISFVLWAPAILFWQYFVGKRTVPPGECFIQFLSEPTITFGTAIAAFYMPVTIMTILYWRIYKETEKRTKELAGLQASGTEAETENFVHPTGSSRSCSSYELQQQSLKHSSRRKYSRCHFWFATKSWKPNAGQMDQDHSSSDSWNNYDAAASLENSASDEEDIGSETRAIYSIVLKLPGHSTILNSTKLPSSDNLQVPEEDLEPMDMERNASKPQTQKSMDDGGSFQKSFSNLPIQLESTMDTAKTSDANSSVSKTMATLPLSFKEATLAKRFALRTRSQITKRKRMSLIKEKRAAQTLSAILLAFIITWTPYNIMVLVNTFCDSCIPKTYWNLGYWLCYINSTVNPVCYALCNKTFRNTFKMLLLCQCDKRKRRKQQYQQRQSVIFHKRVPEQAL

Row | Structure (SMILES) | fraction unbound [1] | microsomal CLint [2] | Kb [3] | IC50 [4] | PPB [1] | EC50 [5] | half-life [6]
1 | O=C(O[C@H]1C[N+]2(CCOCc3ccccc3)CCC1CC2)C1(C2=CC=CC2)CCCCCC1 | 0.03 | 120 µL/min/mg | 3.98 nM | 0.126 nM |  |  | 
2 | O=C(C[N+]12CCC(CC1)[C@@H](OC(=O)C1(C3=CC=CC3)CCCCCC1)C2)Nc1ncns1 |  | 25 µL/min/mg |  | 0.398 nM |  |  | 
3 | O=C(C[N+]12CCC(CC1)[C@H](OC(=O)C1(C3=CC=CC3)CCCCCC1)C2)Nc1ccccn1 |  |  |  | 31.6 nM |  |  | 
4 | CC(C)(C)c1cc(NC(=O)C[N+]23CCC(CC2)[C@@H](OC(=O)C2(C4=CC=CC4)CCCCCC2)C3)no1 |  |  |  | 10 nM |  |  | 
5 | O=C(C[N+]12CCC(CC1)[C@@H](OC(=O)C1(C3=CC=CC3)CCCCCC1)C2)Nc1ccc(C(F)(F)F)nc1 |  | 5 µL/min/mg |  | 0.251 nM |  |  | 
6 | O=C(C[N+]12CCC(CC1)[C@@H](OC(=O)C1(C3=CC=CC3)CCCCCC1)C2)Nc1ccncn1 | 0.11 |  |  | 0.158 nM |  |  | 
7 | O=C(O[C@H]1C[N+]2(CCOc3ccccc3)CCC1CC2)C1(C2=CC=CC2)CCCCCC1 | 0.04 | 106 µL/min/mg | 0.398 nM | 0.158 nM |  |  | 
8 | Cc1ccc(NC(=O)C[N+]23CCC(CC2)[C@@H](OC(=O)C2(C4=CC=CC4)CCCCCC2)C3)nc1 | 0.019 | 51 µL/min/mg |  | 0.501 nM |  |  | 
9 | Cn1ccc(CCC[N+]23CCC(CC2)[C@@H](OC(=O)C2(C4=CC=CC4)CCCCCC2)C3)n1 | 0.06 | 63 µL/min/mg |  | 0.501 nM |  |  | 
10 | Cc1ccc(CC[N+]23CCC(CC2)[C@@H](OC(=O)C2(C4=CC=CC4)CCCCCC2)C3)s1 | 0.01 | 130 µL/min/mg | 0.316 nM | 0.0631 nM |  |  | 
11 | O=C(C[N+]12CCC(CC1)[C@@H](OC(=O)C1(C3=CC=CC3)CCCCCC1)C2)NCCCNC(=O)c1ccccn1 | 0.026 | 101 µL/min/mg |  | 6.31 nM |  |  | 
12 | O=C(C[N+]12CCC(CC1)[C@@H](OC(=O)C1(C3=CC=CC3)CCCCCC1)C2)N1CCOCC1 |  | 15 µL/min/mg |  | 100 nM |  |  | 
13 | O=C(C[N+]12CCC(CC1)[C@@H](OC(=O)C1(C3=CC=CC3)CCCCCC1)C2)Nc1ccc(C(F)(F)F)nn1 |  |  |  | 2.51 nM |  |  | 
14 | O=C(O[C@H]1C[N+]2(CCc3cccc(Cl)c3)CCC1CC2)C1(C2=CC=CC2)CCCCCC1 | 0.005 | 72 µL/min/mg | 0.251 nM | < 0.0398 nM |  |  | 
15 | O=C(C[N+]12CCC(CC1)[C@@H](OC(=O)C1(C3=CC=CC3)CCCCCC1)C2)Nc1ncco1 | 0.15 | 66 µL/min/mg |  | 12.6 nM |  |  | 
16 | O=C(C[N+]12CCC(CC1)[C@@H](OC(=O)C1(C3=CC=CC3)CCCCCC1)C2)Nc1ccncc1 | 0.05 | 39 µL/min/mg |  | 2.51 nM |  |  | 
17 | C[N+]12CCC(CC1)[C@@H](OC(=O)C1(C3=CC=CC3)CCCCCC1)C2 | 0.27 | 34 µL/min/mg |  | 2.51 nM |  |  | 
18 | O=C(C[N+]12CCC(CC1)[C@@H](OC(=O)C1(C3=CC=CC3)CCCCCC1)C2)Nc1ncccc1F | 0.06 | 49 µL/min/mg |  | 0.251 nM |  |  | 
19 | Cc1cc(NC(=O)C[N+]23CCC(CC2)[C@@H](OC(=O)C2(C4=CC=CC4)CCCCCC2)C3)ncn1 | 0.2 | 26 µL/min/mg |  | 1 nM |  |  | 
20 | O=C(O[C@H]1C[N+]2(Cc3ccccc3)CCC1CC2)C1(C2=CC=CC2)CCCCCC1 |  | 68 µL/min/mg |  | 39.8 nM |  |  | 
21 | O=C(O[C@H]1C[N+]2(CCCOc3ccccc3)CCC1CC2)C(O)(c1cccs1)c1cccs1.[Br-] [ACLIDINIUM BROMIDE] |  | > 145 µL/min/mg |  |  | ND(Unstable) |  | 
22 | N#Cc1ccc(CC[N+]23CCC(CC2)[C@@H](OC(=O)C2(C4=CC=CC4)CCCCCC2)C3)cc1 |  | 49 µL/min/mg |  | 3.16 nM |  |  | 
23 | O=C(O[C@H]1C[N+]2(Cc3nc4ccccc4o3)CCC1CC2)C1(C2=CC=CC2)CCCCCC1 | 0.023 | 78 µL/min/mg | 0.158 nM | 0.1 nM |  | > 10 µg/kg | 13 h
24 | Cc1ccc(CCC[N+]23CCC(CC2)[C@@H](OC(=O)C2(C4=CC=CC4)CCCCCC2)C3)c(C)n1 | 0.04 | 50 µL/min/mg |  | 1 nM |  |  | 
25 | Cc1ccc(NC(=O)C[N+]23CCC(CC2)[C@@H](OC(=O)C2(C4=CC=CC4)CCCCCC2)C3)nn1 | 0.1 | 16 µL/min/mg |  | 0.794 nM |  |  | 
26 | O=C(C[N+]12CCC(CC1)[C@@H](OC(=O)C1(C3=CC=CC3)CCCCCC1)C2)Nc1ccccc1 | 0.006 | 27 µL/min/mg |  | 0.251 nM |  |  | 

Row | Structure (SMILES) | fraction unbound [1] | microsomal CLint [2] | Kb [3] | IC50 [4] | PPB [1] | EC50 [5] | half-life [6]
27 | Cc1nccc(NC(=O)C[N+]23CCC(CC2)[C@@H](OC(=O)C2(C4=CC=CC4)CCCCCC2)C3)n1 |  |  |  | 0.398 nM |  |  | 
28 | O=C(C[N+]12CCC(CC1)[C@@H](OC(=O)C1(C3=CC=CC3)CCCCCC1)C2)Nc1cccnc1 | 0.04 | 40 µL/min/mg |  | 0.2 nM |  |  | 
29 | O=C(C[N+]12CCC(CC1)[C@@H](OC(=O)C1(C3=CC=CC3)CCCCCC1)C2)Nc1cc[nH]n1 | 0.05 | 37 µL/min/mg |  | 0.1 nM |  |  | 
30 | O=C(O[C@H]1C[N+]2(CCCc3ccncc3)CCC1CC2)C1(c2cccs2)CCCCCC1 | 0.06 | 55 µL/min/mg | 0.1 nM | 0.0501 nM |  |  | 
31 | O=C(C[N+]12CCC(CC1)[C@@H](OC(=O)C1(C3=CC=CC3)CCCCCC1)C2)Nc1cncnc1 |  | 32 µL/min/mg |  | 0.631 nM |  |  | 
32 | O=C(O[C@H]1C[N+]2(Cc3ccc(F)c(F)c3)CCC1CC2)C1(C2=CC=CC2)CCCCCC1 |  | 55 µL/min/mg |  | 39.8 nM |  |  | 
33 | O=C(C[N+]12CCC(CC1)[C@@H](OC(=O)C1(C3=CC=CC3)CCCCCC1)C2)Nc1cccc(F)c1 | 0.003 | 17 µL/min/mg | 3.16 nM | 0.126 nM |  |  | 
34 | O=C(O[C@H]1C[N+]2(Cc3cc(-c4ccccc4)on3)CCC1CC2)C1(C2=CC=CC2)CCCCCC1 | 0.005 | 79 µL/min/mg | 3.16 nM | 0.0794 nM |  |  | 12.1 h
35 | Cc1ccc(CCC[N+]23CCC(CC2)[C@@H](OC(=O)C2(C4=CC=CC4)CCCCCC2)C3)cn1 | 0.05 | 77 µL/min/mg |  | 0.158 nM |  |  | 19.2 h
36 | O=C(C[N+]12CCC(CC1)[C@@H](OC(=O)C1(C3=CC=CC3)CCCCCC1)C2)NCCNC(=O)c1cnccn1 |  | 74 µL/min/mg |  | 3.16 nM |  |  | 
37 | O=C(C[N+]12CCC(CC1)[C@@H](OC(=O)C1(C3=CC=CC3)CCCCCC1)C2)Nc1ccc(F)cn1 | 0.024 |  |  | 0.631 nM |  |  | 
38 | Cc1cnc(NC(=O)C[N+]23CCC(CC2)[C@@H](OC(=O)C2(C4=CC=CC4)CCCCCC2)C3)cn1 | 0.04 | 27 µL/min/mg |  | 0.794 nM |  |  | 
39 | O=C(C[N+]12CCC(CC1)[C@@H](OC(=O)C1(C3=CC=CC3)CCCCCC1)C2)Nc1cccnn1 | 0.1 | 70 µL/min/mg | 0.0794 nM | 0.158 nM |  | > 10 µg/kg | 42.4 h
40 | O=C(C[N+]12CCC(CC1)[C@@H](OC(=O)C1(C3=CC=CC3)CCCCCC1)C2)Nc1nncs1 | 0.06 | 39 µL/min/mg |  | 7.94 nM |  |  | 
41 | O=C(O[C@H]1C[N+]2(Cc3csc(-c4ccccc4)n3)CCC1CC2)C1(C2=CC=CC2)CCCCCC1 |  | 133 µL/min/mg |  | 25.1 nM |  |  | 
42 | COc1cccc(C[N+]23CCC(CC2)[C@@H](OC(=O)C2(C4=CC=CC4)CCCCCC2)C3)c1 |  |  |  | 3.16 nM |  |  | 
43 | O=C(C[N+]12CCC(CC1)[C@@H](OC(=O)C1(C3=CC=CC3)CCCCCC1)C2)Nc1cccc(C(F)(F)F)n1 | 0.004 |  |  | 2.51 nM |  |  | 
44 | Cc1cncc(NC(=O)C[N+]23CCC(CC2)[C@@H](OC(=O)C2(C4=CC=CC4)CCCCCC2)C3)n1 |  | 27 µL/min/mg |  | 0.631 nM |  |  | 
45 | O=C(O[C@H]1C[N+]2(Cc3ccn(-c4ccccc4)n3)CCC1CC2)C1(C2=CC=CC2)CCCCCC1 |  | 103 µL/min/mg |  | 0.398 nM |  |  | 
46 | C[N+]1(C)CCC(OC(=O)C2(c3ccccc3)CCCCCC2)CC1 | 0.27 | 20 µL/min/mg |  | 0.251 nM |  |  | 
47 | O=C(C[N+]12CCC(CC1)[C@@H](OC(=O)C1(C3=CC=CC3)CCCCCC1)C2)Nc1cncc(Cl)n1 | 0.015 | 51 µL/min/mg | 0.501 nM | 0.1 nM |  |  | 
48 | O=C(O[C@H]1C[N+]2(CCCc3nc4ccccc4o3)CCC1CC2)C1(C2=CC=CC2)CCCCCC1 | 0.04 |  |  |  |  |  | 9.3 h
49 | NC(=O)C[N+]12CCC(CC1)[C@@H](OC(=O)C1(C3=CC=CC3)CCCCCC1)C2 | 0.18 | 19 µL/min/mg | 0.0794 nM | 0.2 nM |  |  | 11.4 h
50 | Cc1ccc(NC(=O)C[N+]23CCC(CC2)[C@@H](OC(=O)C2(C4=CC=CC4)CCCCCC2)C3)cn1 |  |  |  | 0.794 nM |  |  | 
51 | Cc1ccnc(NC(=O)C[N+]23CCC(CC2)[C@@H](OC(=O)C2(C4=CC=CC4)CCCCCC2)C3)c1 | 0.018 | 30 µL/min/mg |  | 0.794 nM |  |  | 
52 | O=C(O[C@H]1C[N+]2(CCc3ccccc3)CCC1CC2)C1(C2=CC=CC2)CCCCCC1 | 0.007 | 105 µL/min/mg | 0.316 nM | 0.0794 nM |  |  | 
